Several values for one entry are separate records, joined by “and”; a condition that tells them apart may be missing. Equal values may be shown once.
Test system: L1210
Test: Concentration that decreases the growth rate of the L1210 cells by 50% after 48 hr of culture
Format: functional
Settings: Mus musculus, L1210, 48 h; read-out: ID50 (the source's name)
Summary of the method: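 L1210 leukemia cells cultured with increasing drug concentrations for 48 h at 37 °C under 5% CO2. Percentage inhibition of control growth was fitted by least-squares linear regression against log dose, and the concentration lowering control growth by 50% was estimated from the regression equation.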

Structure (SMILES)	IC50
COC1=CC(=O)c2ncncc2C1=O	0.593 µg/mL and 3.12 µM
COC1=C(N)C(=O)c2ncncc2C1=O	0.215 µg/mL and 1.05 µM
O=C1C(N2CCCCC2)=CC(=O)c2ncncc21	0.359 µg/mL and 1.48 µM
COC1=C(Br)C(=O)c2ncncc2C1=O	0.889 µg/mL and 3.31 µM

— ChEMBL document CHEMBL1122504, “Heterocyclic Quinones. 4. A new highly cytotoxic drug: 6,7-bis(1-aziridinyl)-5,8-quinazolinedione” (1983)
